Publication PMC6447837 (Cancer Science, 2019)

Experiments:
Yes = Yes (Homo sapiens, UniProt P07947); assay: Radiometric kinase IC50 assay; type: biochemical
Lck = Lck (Homo sapiens, UniProt P06239); assay: Radiometric kinase IC50 assay; type: biochemical
Aspc‐1 = assay: MTT antiviability assay; type: cell-based; conditions: Homo sapiens, ASPC1, 72 h
Capan‐2 = assay: MTT antiviability assay; type: cell-based; conditions: Homo sapiens, Capan-2, 72 h
CFPAC = assay: MTT antiviability assay; type: cell-based; conditions: Homo sapiens, 72 h
HPAC = assay: MTT antiviability assay; type: cell-based; conditions: Homo sapiens, 72 h
MDA‐MB‐436 = assay: MTT antiviability assay; type: cell-based; conditions: Homo sapiens, MDA-MB-436, 72 h
MCF‐7 = assay: MTT antiviability assay; type: cell-based; conditions: Homo sapiens, MCF7, 72 h
A375 = assay: MTT antiviability assay; type: cell-based; conditions: Homo sapiens, A-375, 72 h
COLO‐205 = assay: MTT antiviability assay; type: cell-based; conditions: Homo sapiens, COLO 205, 72 h
NCI‐N87 = assay: MTT antiviability assay; type: cell-based; conditions: Homo sapiens, NCI-N87, 72 h
Aspc‐1 cells [1] = assay: Annexin V/PI apoptosis assay; type: cell-based, human; conditions: 24 hours
Outline: (§1)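 Cells were treated with a range of concentrations for 24 hours, washed with PBS, then stained with annexin V‑FITC and propidium iodide for 15 minutes in the dark. […] Early (annexin V) and late (PI) apoptotic cells are reported as percentages, mean of n = 3 with SD.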

Bxpc‐3 cells [2] = assay: Annexin V/PI apoptosis assay; type: cell-based, human; conditions: 24 hours
Outline: as §1

Src = Src (Homo sapiens, UniProt P12931); type: cell-based; conditions: 12 hours, western blot
Sequence of Src (P12931 whole entry): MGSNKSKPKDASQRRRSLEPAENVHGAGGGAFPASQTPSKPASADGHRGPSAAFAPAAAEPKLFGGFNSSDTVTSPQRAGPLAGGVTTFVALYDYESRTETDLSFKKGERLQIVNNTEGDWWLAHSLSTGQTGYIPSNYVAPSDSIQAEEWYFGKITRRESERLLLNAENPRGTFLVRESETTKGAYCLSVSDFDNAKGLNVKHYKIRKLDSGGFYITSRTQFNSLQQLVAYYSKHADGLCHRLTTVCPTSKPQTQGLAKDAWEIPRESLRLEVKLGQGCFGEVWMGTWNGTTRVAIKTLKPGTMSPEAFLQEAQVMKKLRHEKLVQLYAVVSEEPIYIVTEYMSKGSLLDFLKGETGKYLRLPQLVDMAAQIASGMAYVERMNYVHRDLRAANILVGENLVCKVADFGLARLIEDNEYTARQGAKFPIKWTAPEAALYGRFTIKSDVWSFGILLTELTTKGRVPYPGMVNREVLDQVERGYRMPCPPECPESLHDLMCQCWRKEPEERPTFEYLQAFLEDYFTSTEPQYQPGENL

FOSL1 [3] = assay: Western blot, FOSL1 expression in intact cells; type: cell-based, human; conditions: 12 hours
ERK = assay: Western blot, ERK phosphorylation; type: cell-based, human; conditions: Aspc‐1 and Bxpc‐3 cells, 12 hours
Outline: (§2)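 Aspc-1 and Bxpc-3 cells were grown overnight in complete medium and treated with test compound for 12 h. Cells were lysed in RIPA buffer and protein was quantified. Lysates were run on SDS-PAGE and transferred to PVDF, then blocked 2 h in TBS-T with 5% non-fat milk. Blots were probed for pAKT Ser473, pERK Thr202/Tyr204, pSTAT3 Tyr705, the matching total proteins and β-actin. Detection was by enhanced chemiluminescence.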

AKT = assay: Western blot, AKT phosphorylation; type: cell-based, human; conditions: Aspc‐1 and Bxpc‐3 cells, 12 hours
Outline: as §2

STAT3 = assay: Western blot, STAT3 phosphorylation; type: cell-based, human; conditions: Aspc‐1 and Bxpc‐3 cells, 12 hours
Outline: as §2

Bxpc‐3 xenograft = assay: Subcutaneous xenograft model; type: in vivo, NOD‐SCID mice; conditions: Bxpc‐3 model
Outline: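 Female NOD‑SCID mice bearing s.c. right‑flank tumors (5 × 10⁶–1 × 10⁷ cells injected) were randomized at 100–200 mm³ (6–7 per group). They received test compound in 25% PEG400/5% DMSO/water by oral gavage once daily for 18 days, or vehicle. Tumors were measured by caliper every 3 days, with volume = length × width² × 0.5.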

[4] = Body weight during treatment in xenograft models; type: in vivo, NOD‐SCID mice; conditions: Aspc‐1 and Bxpc‐3 xenograft models; 20 or 40 mg/kg/d p.o., 18 days
Outline: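 Six‑week‑old female NOD‑SCID mice received 5 × 10⁶–1 × 10⁷ cells s.c. in the right flank and were grouped (6 per group) at about 200 mm³. Test compound in 25% (v/v) PEG400 plus 5% DMSO in deionized water was given by oral gavage once daily for 18 days, alongside vehicle controls. Mean body weight with SD was recorded.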

FOSL1 [5] = assay: Immunohistochemistry of xenograft tumor tissues; type: in vivo, NOD‐SCID mice; conditions: Aspc‐1 and Bxpc‐3 models; LY‐1816 and dasatinib 40 mg/kg/d p.o., gemcitabine 80 mg/kg/wk; IHC
Outline: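 Six-week-old female NOD-SCID mice received 5 × 10⁶ to 1 × 10⁷ cells s.c. in the right flank. Treatment began at about 200 mm³. Test compound (40 mg/kg/d) was given once daily by oral gavage in 25% PEG400 plus 5% DMSO in water. Tumors were resected at the end of dosing. Frozen sections were immunostained and imaged by light microscopy.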

Aspc‐1 cells [6] = assay: Wound healing assay; type: cell-based, human; conditions: 18 hours
Bxpc‐3 cells [7] = assay: Transwell invasion assay; type: cell-based, human
Outline: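 Inserts were precoated with polymerized collagen type I. Cells were seeded on the insert bottom in serum‑free medium with serial dilutions of test compound or vehicle, with 10% FBS medium in the lower chamber. After one day, cells were stained with calcein‑AM and optical sections taken at 10‑μm intervals. Invasion was scored as cells moving >20 μm into collagen; n = 3, mean with SD.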

[8] = tested on: Miapaca‐2 metastatic model; assay: Experimental metastasis assay; type: in vivo, NOD‐SCID mice; conditions: 40 mg/kg/d
Outline: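 Miapaca‑2 cells (5 × 10⁶) were injected into the tail vein of 5‑ to 6‑week‑old female NOD‑SCID mice. Mice were randomized immediately into 5 groups of 6 and given test compound p.o. at 20 or 40 mg/kg, comparators, or vehicle. […] Kaplan–Meier analysis used a log rank test against control.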

PC‐9 = conditions: PC‐9, Lung cancer; mean ± SD; ref Zhang et al (2016) 35; cited from earlier work
HepG2 = conditions: HepG2, Hepatocarcinoma; ref Zhang et al (2016) 35; cited from earlier work
MV4‐11 = conditions: MV4‐11, Leukemia; mean ± SD; ref Zhang et al (2016) 35; cited from earlier work
LO2 = conditions: LO2, Human hepatic cells (normal cell line); ref Zhang et al (2016) 35; cited from earlier work

Sequence of Yes (P07947 whole entry): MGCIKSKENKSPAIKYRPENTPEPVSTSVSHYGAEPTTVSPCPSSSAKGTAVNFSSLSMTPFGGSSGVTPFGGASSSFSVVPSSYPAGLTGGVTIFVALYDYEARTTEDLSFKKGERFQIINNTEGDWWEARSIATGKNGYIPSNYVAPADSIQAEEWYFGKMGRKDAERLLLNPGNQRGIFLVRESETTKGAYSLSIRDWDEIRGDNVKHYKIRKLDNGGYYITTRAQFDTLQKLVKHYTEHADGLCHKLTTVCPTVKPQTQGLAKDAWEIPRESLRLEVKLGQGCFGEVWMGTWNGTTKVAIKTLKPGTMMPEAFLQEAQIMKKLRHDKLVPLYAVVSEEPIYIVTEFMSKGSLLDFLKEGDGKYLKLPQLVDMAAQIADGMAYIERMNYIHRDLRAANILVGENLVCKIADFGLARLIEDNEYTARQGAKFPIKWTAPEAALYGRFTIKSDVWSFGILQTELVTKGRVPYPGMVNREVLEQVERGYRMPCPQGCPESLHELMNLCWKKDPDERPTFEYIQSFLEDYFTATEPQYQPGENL
Sequence of Lck (P06239 whole entry): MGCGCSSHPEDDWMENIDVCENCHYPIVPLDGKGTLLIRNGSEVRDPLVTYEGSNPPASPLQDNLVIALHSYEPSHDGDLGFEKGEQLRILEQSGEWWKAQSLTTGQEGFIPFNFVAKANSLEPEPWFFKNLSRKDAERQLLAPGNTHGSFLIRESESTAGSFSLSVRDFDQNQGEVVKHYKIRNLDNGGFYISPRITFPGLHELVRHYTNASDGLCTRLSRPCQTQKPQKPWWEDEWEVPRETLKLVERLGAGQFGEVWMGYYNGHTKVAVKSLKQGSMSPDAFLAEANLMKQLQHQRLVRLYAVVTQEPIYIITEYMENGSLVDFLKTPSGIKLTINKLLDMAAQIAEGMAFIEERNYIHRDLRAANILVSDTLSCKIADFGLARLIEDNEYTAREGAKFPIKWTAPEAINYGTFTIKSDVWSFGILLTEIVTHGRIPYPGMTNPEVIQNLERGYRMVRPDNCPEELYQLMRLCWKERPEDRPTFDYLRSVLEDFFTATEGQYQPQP

Cc1ccc(NC(=O)c2ccc(C)c(C(F)(F)F)c2)cc1C#Cc1nn(C2CCC(O)CC2)c2ncnc(N)c12 (stereo not shown) [LY‐1816, N‐(3‐((4‐amino‐1‐(4‐hydroxycyclohexyl)‐1H‐pyrazolo[3,4‐d]pyrimidin‐3‐yl)ethynyl)‐4‐methylphenyl)‐4‐methyl‐3‐(trifluoromethyl)benzamide] showed an IC50 (Yes) of 1 nM, an IC50 (Lck) of 14 nM and an IC50 (Aspc‐1) of 54 ± 8 nM. It also gave an IC50 (Capan‐2) of 97 ± 14 nM, an IC50 (CFPAC) of 96 ± 60 nM and an IC50 (HPAC) of 45 ± 4 nM. For the same compound, the IC50 (MDA‐MB‐436) was greater than 10000 nM, the IC50 (MCF‐7) was greater than 10000 nM and the IC50 (A375) was 134 ± 2 nM. For the same compound, the IC50 (COLO‐205) was 17 ± 1 nM, the IC50 (NCI‐N87) was 147 ± 44 nM and the “apoptosis (annexin V and PI‐positive populations)” value (Aspc‐1 cells [1]) was “significantly increased the annexin V and PI‐positive populations”. The “apoptosis (annexin V and PI‐positive populations)” value (Bxpc‐3 cells [2]) was “significantly increased the annexin V and PI‐positive populations”, the “phosphorylation of Src” value (Src; 10 PDAC cell lines) was “potently inhibited the phosphorylation of Src” and the Src phosphorylation (Src; HT29 and HCT116 cells) was “relatively weak potency”. For the same compound, the FOSL1 expression (FOSL1 [3]; 10 PDAC cell lines) was “downregulated the FOSL1 expression”, the FOSL1 expression (FOSL1 [3]; HT29 and HCT116 cells) was “relatively weak potency” and the “phosphorylation of ERK” value (ERK) was “very weak or no impact on the phosphorylation of ERK and AKT”. For the same compound, the “phosphorylation of AKT” value (AKT) was “very weak or no impact on the phosphorylation of ERK and AKT”, the “phosphorylation of STAT3” value (STAT3) was “significantly inhibit STAT3 phosphorylation” and the “tumor‐inhibition rate” value (Bxpc‐3 xenograft; 40 mg/kg daily, orally, 18 days) was greater than 90%. The antitumor activity (Bxpc‐3 xenograft; LY‐1816 20 or 40 mg/kg/d p.o., dasatinib 40 mg/kg/d p.o., gemcitabine 80 mg/kg once a week) was “dose‐dependent tumor inhibitory activities”, the body weight [4] was “no significant decrease in body weight” and the “expression of FOSL1 in tumor tissues” value (FOSL1 [5]) was “evidently reduced”. The cell migration (Aspc‐1 cells [6]) was “dose‐dependently reduced cell migration”, the cell invasion (Bxpc‐3 cells [7]) was “significantly suppressed the invasion” and the “mice alive at day 105” value [8] was 33%. For the same compound, the IC50 (PC‐9) was 152 ± 41 nM, the IC50 (HepG2) was greater than 10000 nM and the IC50 (MV4‐11) was 138 ± 15 nM. The IC50 (LO2) was greater than 10000 nM.
